For orientation: MIC means the smallest concentration in the dilution series that meets the test's criterion for growth inhibition. Read a high MIC as a need for much substance. What is called IC50 is the concentration needed to halve the response being measured. Read a low IC50 as higher potency.

SMILES strings stand for the structures. Converted amounts (≈) assume the structure as drawn.

The text below walks through data of ChEMBL document CHEMBL1158358, “Synthesis, antimicrobial and cytotoxic activities of some 5-arylidene-4-thioxo-thiazolidine-2-ones” (Eur J Med Chem, 2009).

Experiment [1] has as its system Mycolicibacterium smegmatis. Description: Antimicrobial activity against Mycobacterium smegmatis UFPEDA 71 at 30 ug/disk after 24 hrs by disk diffusion method. Format: functional. Particulars: UFPEDA 71, 24 h, read-out: IZ. Background: Agar diffusion results depend on both activity and mobility in agar.
A further experiment has as its system Serratia marcescens. The experiment can be described thus: Antimicrobial activity against Serratia marcescens UFPEDA 398 at 30 ug/disk after 24 hrs by disk diffusion method. Format: functional. Particulars: UFPEDA 398, 24 h, read-out: IZ.
The next experiment deals with Pseudomonas aeruginosa. Description: Antimicrobial activity against Pseudomonas aeruginosa UFPEDA 39 at 30 ug/disk after 24 hrs by disk diffusion method. The following applies: UFPEDA 39, 24 h, read-out: IZ. The class given is functional.
The test system of the next experiment is Escherichia coli. Description: Antimicrobial activity against Escherichia coli UFPEDA 224 at 30 ug/disk after 24 hrs by disk diffusion method. The class given is functional. Particulars: UFPEDA 224, 24 h, read-out: IZ.
Experiment [2] concerns Candida albicans. The experiment can be described thus: Antimicrobial activity against Candida albicans UFPEDA 1007 at 25 ug/disk after 48 hrs by disk diffusion method. Format: functional. Particulars: UFPEDA 1007, 48 h, read-out: IZ. An outline of the steps:
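Preliminary screen: 6 mm paper disks bearing the agent placed on agar plates inoculated with a standardized microbial suspension. Negative control was DMSO-only disks. Inhibition zones are means of n = 3; no zone or a mean zone below 7 mm was scored as no sensitivity.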

For experiment [3], the system named is Candida albicans. The experiment can be described thus: Antimicrobial activity against Candida albicans UFPEDA 1007 after 48 hrs by twofold serial dilution technique. The class given is functional. Particulars: UFPEDA 1007, 48 h. Put shortly: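 MIC was determined by twofold serial dilution. Bacteria were tested in plates at 10⁵ CFU/plate and read after 20 h. C. albicans was tested in tubes at 10³ CFU/tube and read after 48 h. All incubations were at 35 °C. Medium plus DMSO served as the negative control.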

The subject of the next experiment is HEp-2. The experiment can be described thus: Cytotoxicity against human Hep2 cells after 72 hrs by MTT assay. Format: functional, cell-based. The following applies: HEp-2, 72 h. An outline of the steps: (§1)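 MTT antiproliferative assay. Cells were diluted to 10⁵ cells/mL in 96-well plates and preincubated for 24 h at 37 °C in humid 5% CO₂. Compounds or vincristine (reference) were then added. Formazan was dissolved and OD read at 540 nm, compared with medium-only control cells. Run in triplicate.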
For orientation: Tetrazolium assays rely on reduction of a dye to a coloured formazan, in cell work by metabolically active cells.

A further experiment relates to NCI-H292. Description: Cytotoxicity against human NCI-H292 cells after 72 hrs by MTT assay. Particulars: NCI-H292, 72 h. Format: functional, cell-based. An outline of the steps: as §1

Regarding `NC[C@H]1O[C@H](O[C@H]2[C@H](O)[C@@H](O[C@H]3O[C@H](CO)[C@@H](O)[C@H](N)[C@H]3O)[C@H](N)C[C@@H]2N)[C@H](O)[C@@H](O)[C@@H]1O` [KANAMYCIN], the zone of inhibition at 30 µg/disc was found to be 40 mm in experiment [1], 45 mm in the experiment with Serratia marcescens, 20 mm in the experiment on Pseudomonas aeruginosa and 15 mm in the experiment on Escherichia coli.

Turning to `CC(=O)N1CCN(c2ccc(OCC3COC(Cn4ccnc4)(c4ccc(Cl)cc4Cl)O3)cc2)CC1` (stereo not drawn) [KETOCONAZOLE], the zone of inhibition at 25 µg/disc in the experiment on Candida albicans [2] was determined as 28 mm. Besides, in the experiment on Candida albicans [3], the MIC was ≤ 1 µg/mL.

Regarding `CC[C@]1(O)C[C@H]2CN(CCc3c([nH]c4ccccc34)[C@@](C(=O)OC)(c3cc4c(cc3OC)N(C=O)[C@H]3[C@@](O)(C(=O)OC)[C@H](OC(C)=O)[C@]5(CC)C=CCN6CC[C@]43[C@@H]65)C2)C1` [VINCRISTINE], the IC50 in the experiment on HEp-2 worked out at 0.003 µg/mL (≈ 0.00364 µM); with NCI-H292 it was 0.04 µg/mL (≈ 0.0485 µM).
